The values below come from article PMC3115796 (The Journal of Cell Biology, 2011).

The target of data set [1] is T1, CLIPCG2 (second CAP-Gly domain of CLIP-170) (Homo sapiens, UniProt P30622).
T1 sequence (P30622 210-282): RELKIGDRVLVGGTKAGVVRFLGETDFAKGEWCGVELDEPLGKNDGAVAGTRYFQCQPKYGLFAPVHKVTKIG
Briefly: ITC of SLAIN2c with second CAP-Gly domain of CLIP-170. The data set is classed as binding.

For data set [2], the target named is T2, CLIPCG1 (first CAP-Gly domain of CLIP-170) (Homo sapiens, UniProt P30622).
T2 sequence (P30622 56-128): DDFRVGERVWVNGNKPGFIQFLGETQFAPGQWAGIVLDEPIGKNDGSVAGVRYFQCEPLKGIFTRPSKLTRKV
Briefly: ITC of SLAIN2c with first CAP-Gly domain of CLIP-170. The data set is classed as binding.

The subject of data set [3] is SLAIN2 C terminus / full-length CLIP-170. Briefly: GST-SLAIN2 pull-down of CLIPs and full-length CLIP-170. In kind it is binding.
Data set [4] has as its target T3, CLIPCG12 (both CAP-Gly domains of CLIP-170) (Homo sapiens, UniProt P30622).
T3 sequence (P30622 48-300): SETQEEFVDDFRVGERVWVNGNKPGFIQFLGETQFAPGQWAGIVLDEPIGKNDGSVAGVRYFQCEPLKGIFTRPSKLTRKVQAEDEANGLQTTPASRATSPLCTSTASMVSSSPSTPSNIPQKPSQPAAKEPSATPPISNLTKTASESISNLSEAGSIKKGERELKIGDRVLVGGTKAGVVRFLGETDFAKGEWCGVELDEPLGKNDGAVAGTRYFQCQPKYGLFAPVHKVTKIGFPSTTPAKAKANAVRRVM
Briefly: ITC of SLAIN2c with double CAP-Gly construct of CLIP-170. In kind it is binding.

Data set [5] relates to p150CG (CAP-Gly domain of dynactin large subunit p150^Glued). The data set is described as follows: ITC of SLAIN2c with CAP-Gly domain of p150Glued. Conditions: ITC in PBS, 25°C. In kind it is binding, human.
A further data set concerns SLAIN2 in 3T3 cells. Briefly: siRNA knockdown in mouse 3T3 cells. The data set is classed as cell-based. The conditions noted are these: siRNA 5 nM, 72 h. The method in brief:
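Mouse Swiss 3T3 cells were cultured in 45% DME, 45% Ham's F10 and 10% FCS. Cells were blocked in interphase with 2 mM thymidine, added 1 d after transfection, for 2 d.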

Entries after “also recorded” stand apart in the source; their conditions may differ. Ends that are not written are not given here.

Regarding SLAIN2c-W576A (GSMKDDSAKDGCY), the “binding by ITC (in words)” value in data set [1] (ITC in PBS, 25°C) is “abrogates binding”; in data set [2] (ITC in PBS, 25°C) it was “abrogates binding”.

Regarding “GFP–CLIP-115: full-length rat CLIP-115 [reference compound]”, the “association with SLAIN2 C terminus” value in data set [3] is on record as “associated with the SLAIN2 C terminus”.

In the case of GSMKDDSWKDGCY-OH [SLAIN2c], the “Kd (in words)” value in data set [4] was “comparable”; in data set [1] (ITC), “micromolar range”; in data set [2] (ITC) it was “micromolar range”. Moreover, in data set [5], the “binding by ITC (in words)” value is recorded as “only very weak binding; also recorded: more weakly than the two CAP-Gly domains of CLIP-170”.

With “SLAIN2 siRNA#2: siRNA target sequence 5′-CUCUAUAGAUAGUGAGUUA-3′ (chemistry not given here)”, the “depletion of SLAIN2” value with SLAIN2 in 3T3 cells is on record as “efficiently deplete SLAIN2”.
